Activity and MIC data for five compounds are collected here from ChEMBL document CHEMBL1154555, “Antifungal and larvicidal compounds from the root bark of Cordia alliodora” (2000).

One may read the MIC as the smallest concentration in the dilution series that meets the test's criterion for growth inhibition. The low end stands for inhibition by little substance, the high end for a need for much substance.

Test [1] has as its system Candida albicans. In words: Antimicrobial activity against sCandida albicans assessed as drug level causing growth inhibition on silica gel TLC plate after 24 hrs. The test is classed as functional. The method, boiled down:
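Agar overlay bioautography: 10 µL of geometric dilutions from 5 mg/mL stocks were spotted on Si gel 60 F254 glass TLC plates. Plates were developed in petroleum ether-EtOAc (1:1) and dried, then overlaid with about 1 mm of molten malt agar carrying about 107 yeast cells/mL. Plates were incubated overnight at 30 °C, moist, then sprayed with MTT (2.5 mg/mL). The read-out was the minimal amount (µg) giving clear spots on purple, with a nystatin reference.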

The test system of test [2] is Cladosporium cucumerinum. In words: Antimicrobial activity against Cladosporium cucumerinum after 24 hrs by agar dilution method. It is filed as functional. The method, boiled down:
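Geometric dilutions were made in DMSO from 3 mg/mL DMSO stocks and added to Sabouraud agar in sealed 24-well plates, with final DMSO ≤2%. A distilled-water suspension of C. cucumerinum was spread over the agar and incubated 24 h at 30 °C. The read-out was MIC (µg/mL), the average of duplicates, with no-compound growth controls and a nystatin reference.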
Background: Agar dilution tests growth on a series of plates holding different concentrations.

In test [3] the test system is Candida albicans. In words: Antimicrobial activity against Candida albicans after 24 hrs by agar dilution method. The test is classed as functional, organism-based.
For test [4], the system named is Cladosporium cucumerinum. In words: Antimicrobial activity against Cladosporium cucumerinum assessed as drug level causing growth inhibition on silica gel TLC plate after 2-3 days.
A further test has as its system Aedes aegypti. In words: Larvicidal activity against Aedes aegypti assessed as drug level required to kill instar II larvae after 24 hrs. It is filed as functional. The method, boiled down:
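Geometric dilutions were made from 5 mg/mL DMSO stocks and added to tubes holding about 20 instar II A. aegypti larvae in tap water, to a final volume of 10 mL. Tubes were kept in darkness at 26-28 °C for 24 h. Larval lethality was scored under lab light, in duplicate.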

≈ marks a conversion by molar mass, not a printed value.

Take NYSTATIN: the Activity with Candida albicans [1] amounted to 0.1 µg. Also, the MIC in the test on Cladosporium cucumerinum [2] and in the test with Candida albicans [3] was 1 µg/mL each time.

With `COC(=O)CCc1cc(OC)c(OC)cc1OC`, the Activity in the test on Candida albicans [1] was over 50 µg; with Cladosporium cucumerinum [4], 5 µg; in the test with Aedes aegypti it was 12.5 µg/mL. For the same compound, the MIC in the test on Cladosporium cucumerinum [2] amounted to 15 µg/mL (≈ 59 µM).

Regarding `CC(C)=CCCC(C)(O)/C=C\c1cc(O)ccc1O` (stereo not drawn), the figures for the Activity in the test with Candida albicans [1], in the test on Cladosporium cucumerinum [4] and in the test on Aedes aegypti were over 50 µg, 5 µg and over 50 µg/mL, respectively. In the test with Cladosporium cucumerinum [2], this compound yielded an MIC of 15 µg/mL (≈ 57.2 µM).

As to `C/C=C\c1cc(OC)c(OC)cc1OC` [CIS-ASARONE], the Activity in the test with Aedes aegypti turned out to be 25 µg/mL.

As to `CC1=CC(=O)c2c(O)cccc2C1=O` [PLUMBAGIN], in the test with Aedes aegypti, the Activity is 3 µg/mL.
